According to ChEMBL document CHEMBL2069249, “Saquayamycins G-K, cytotoxic angucyclines from Streptomyces sp. Including two analogues bearing the aminosugar rednose” (J Nat Prod, 2012):

Columns and labels:
NCI-H460 = test: Growth inhibition of human NCI-H460 cells incubated for 48 hrs by resazurin dye reduction based fluorimetric assay; format: functional; conditions: NCI-H460, 48 h
How it was run: (§1)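 Cells seeded at 5 × 10^3 per well in full growth medium, adhered overnight, then medium replaced with fresh medium containing serial compound concentrations or DMSO control; 48 h at 37 °C. Resazurin added, 3 h at 37 °C; fluorescence ex 560/em 590 nm, time-zero reading subtracted. GI50 by nonlinear sigmoidal dose-response fit; landomycin A positive control; four replicates.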

PC-3 = test: Growth inhibition of human PC3 cells incubated for 48 hrs by resazurin dye reduction based fluorimetric assay; format: functional; conditions: PC-3, 48 h; how it was run: as §1
[1] = target: Nitric oxide synthase, inducible (Homo sapiens, UniProt P35228); test: Inhibition of iNOS
[2] = Inhibition of bovine brain FPTase; set-up: species or system Bos taurus

Nitric oxide synthase, inducible, sequence (P35228 whole entry): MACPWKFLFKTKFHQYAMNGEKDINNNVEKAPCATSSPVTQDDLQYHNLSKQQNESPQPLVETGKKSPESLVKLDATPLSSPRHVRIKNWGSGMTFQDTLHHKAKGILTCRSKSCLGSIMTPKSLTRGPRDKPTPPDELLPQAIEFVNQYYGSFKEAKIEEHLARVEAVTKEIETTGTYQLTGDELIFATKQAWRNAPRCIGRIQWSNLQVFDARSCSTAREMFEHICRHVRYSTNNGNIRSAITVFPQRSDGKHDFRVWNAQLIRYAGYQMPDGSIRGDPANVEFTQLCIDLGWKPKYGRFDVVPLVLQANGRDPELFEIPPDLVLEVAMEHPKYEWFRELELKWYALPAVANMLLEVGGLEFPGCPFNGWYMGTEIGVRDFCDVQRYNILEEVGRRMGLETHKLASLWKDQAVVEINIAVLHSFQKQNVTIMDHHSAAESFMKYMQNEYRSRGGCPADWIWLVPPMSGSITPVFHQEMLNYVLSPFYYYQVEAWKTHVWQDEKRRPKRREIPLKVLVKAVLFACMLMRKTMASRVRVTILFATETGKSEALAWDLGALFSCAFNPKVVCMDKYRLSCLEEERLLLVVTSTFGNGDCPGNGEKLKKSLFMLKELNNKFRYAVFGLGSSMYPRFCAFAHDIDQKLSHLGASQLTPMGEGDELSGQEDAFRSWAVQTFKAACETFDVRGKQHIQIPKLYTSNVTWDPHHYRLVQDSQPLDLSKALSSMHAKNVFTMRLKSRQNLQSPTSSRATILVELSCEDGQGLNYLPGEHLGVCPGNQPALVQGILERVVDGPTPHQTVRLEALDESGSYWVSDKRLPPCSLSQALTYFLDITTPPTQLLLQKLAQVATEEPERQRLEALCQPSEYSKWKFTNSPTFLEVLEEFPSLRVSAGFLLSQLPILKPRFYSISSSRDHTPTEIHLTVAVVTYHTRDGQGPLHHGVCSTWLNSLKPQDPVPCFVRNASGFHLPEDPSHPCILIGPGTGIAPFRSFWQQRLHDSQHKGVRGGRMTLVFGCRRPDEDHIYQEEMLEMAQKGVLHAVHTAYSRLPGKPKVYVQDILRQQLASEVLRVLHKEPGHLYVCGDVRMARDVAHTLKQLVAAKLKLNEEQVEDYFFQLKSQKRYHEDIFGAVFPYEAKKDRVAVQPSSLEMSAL

Row | GI50 (NCI-H460) | GI50 (PC-3) | IC50 [1] | IC50 [2] | Compound
1 | 13200 nM | 1760 nM |  |  | C[C@@H]1O[C@H]2O[C@@H]3[C@@H](C)O[C@@H](c4ccc5c(c4O)C(=O)C4=C(C5=O)[C@@]5(O)C(=O)C[C@](C)(O)C[C@@]5(O)C=C4)C[C@H]3O[C@H]2CC1=O [SAQUAYAMYCIN B1]
2 |  |  | 101000 nM |  | C[C@@H]1O[C@@H](O[C@H]2[C@H](O)C[C@H](c3ccc4c(c3O)C(=O)C3=C(C4=O)[C@@]4(O)C(=O)C[C@](C)(O)C[C@@]4(O)C=C3)O[C@@H]2C)C=CC1=O [SAQUAYAMYCINS A1]
3 |  |  |  | 1800 nM | C[C@@H]1O[C@@H](O[C@H]2[C@H](O)C[C@H](c3ccc4c(c3O)C(=O)C3=C(C4=O)[C@@]4(O)C(=O)C[C@](C)(O[C@H]5CC[C@H](O[C@H]6CCC(=O)[C@H](C)O6)[C@H](C)O5)C[C@@]4(O)C=C3)O[C@@H]2C)C=CC1=O [SAQUAYAMYCINS E]
4 |  |  | 43500 nM |  | C[C@@H]1O[C@@H](O[C@H]2CC[C@H](O[C@H]3[C@H](O)C[C@H](c4ccc5c(c4O)C(=O)C4=C(C5=O)[C@@]5(O)C(=O)C[C@](C)(O)C[C@@]5(O)C=C4)O[C@@H]3C)O[C@H]2C)C=CC1=O
5 | 6720 nM | 554 nM |  |  | C[C@@H]1O[C@@H](O[C@H]2CC[C@H](O[C@@]3(C)CC(=O)[C@]4(O)C5=C(C=C[C@]4(O)C3)C(=O)c3c(ccc([C@H]4C[C@@H](O)[C@H](O)[C@@H](C)O4)c3O)C5=O)O[C@H]2C)C=CC1=O (relative stereo) [SAQUAYAMYCIN G]
6 | 7280 nM | 148 nM |  |  | C[C@@H]1O[C@@H](O[C@H]2CC[C@H](O[C@@]3(C)CC(=O)[C@]4(O)C5=C(C=C[C@]4(O)C3)C(=O)c3c(ccc([C@H]4C[C@@H](O)[C@H](O[C@H]6CC[C@H](O)[C@H](C)O6)[C@@H](C)O4)c3O)C5=O)O[C@H]2C)C=CC1=O [SAQUAYAMYCIN K]

The remaining lines, values behind:

Row | Compound | GI50 (NCI-H460) | GI50 (PC-3) | IC50 [1] | IC50 [2]
7 | C[C@@H]1O[C@H]2O[C@@H]3[C@@H](C)O[C@@H](c4ccc5c(c4O)C(=O)C4=C(C5=O)[C@@]5(O)C(=O)C[C@](C)(O[C@H]6CC[C@H](O[C@H]7CC[C@H](O)[C@H](C)O7)[C@H](C)O6)C[C@@]5(O)C=C4)C[C@H]3O[C@H]2CC1=O [SAQUAYAMYCIN J] | 5690 nM | 179 nM |  | 
8 | Cc1cc(O)c2c(c1)C[C@@H](O)C1=C2C(=O)c2c(O)ccc(O[C@H]3C[C@@H](O)[C@H](O[C@H]4C[C@@H](O[C@H]5CC[C@H](O[C@H]6C[C@@H](O)[C@H](O[C@H]7C[C@@H](O[C@H]8CC[C@H](O)[C@H](C)O8)[C@H](O)[C@@H](C)O7)[C@@H](C)O6)[C@H](C)O5)[C@H](O)[C@@H](C)O4)[C@@H](C)O3)c2C1=O [LANDOMYCIN A] | 4110 nM | 550 nM |  | 
9 | C[C@@H]1O[C@@H](O[C@H]2CC[C@H](O[C@@]3(C)CC(=O)[C@]4(O)C5=C(C=C[C@]4(O)C3)C(=O)c3c(ccc([C@H]4C[C@@H](O)[C@H](O[C@@H]6O[C@@H](C)C(=O)C=C6N)[C@@H](C)O4)c3O)C5=O)O[C@H]2C)C=CC1=O (relative stereo) [SAQUAYAMYCIN I] | 7940 nM | 915 nM |  | 
10 | C[C@@H]1O[C@@H](O[C@H]2CC[C@H](O[C@@]3(C)CC(=O)[C@]4(O)C5=C(C=C[C@]4(O)C3)C(=O)c3c(ccc([C@H]4C[C@H]6O[C@H]7CC(=O)[C@H](C)O[C@H]7O[C@@H]6[C@@H](C)O4)c3O)C5=O)O[C@H]2C)C=CC1=O [SAQUAYAMYCIN B] | 3930 nM | 74.5 nM |  | 
11 | C[C@@H]1O[C@@H](O[C@H]2[C@H](O)C[C@H](c3ccc4c(c3O)C(=O)C3=C(C4=O)[C@@]4(O)C(=O)C[C@](C)(O[C@H]5CC[C@H](O[C@H]6C=CC(=O)[C@H](C)O6)[C@H](C)O5)C[C@@]4(O)C=C3)O[C@@H]2C)C=CC1=O [SAQUAYAMYCINS A] | 6200 nM | 106 nM |  | 
12 | C[C@@H]1O[C@@H](O[C@H]2CC[C@H](O[C@@]3(C)CC(=O)[C@]4(O)C5=C(C=C[C@]4(O)C3)C(=O)c3c(ccc([C@H]4C[C@H]6O[C@H]7CC(=O)[C@H](C)O[C@H]7O[C@@H]6[C@@H](C)O4)c3O)C5=O)O[C@H]2C)C(N)=CC1=O [SAQUAYAMYCIN H] | 3300 nM | 790 nM |  | 
13 | C[C@@H]1O[C@@H](O[C@H]2CC[C@H](O[C@@]3(C)CC(=O)[C@]4(O)C5=C(C=C[C@]4(O)C3)C(=O)c3c(ccc([C@H]4C[C@@H](O)[C@H](O[C@H]6CCC(=O)[C@H](C)O6)[C@@H](C)O4)c3O)C5=O)O[C@H]2C)C=CC1=O [SAQUAYAMYCINS F] |  |  |  | 2000 nM
